Screens from PubChem BioAssay.
VLA-4 inh: inhibition in a human VLA-4 binding assay; VLA-4 expressing cells, ligand binding flow cytometry; inhibition, % (about 7 µM as worked out from the volumes in the protocol); actives 0.2% (n = 330,000); in the data active = inhibition above about 50%
SENP1 inh: inhibitors of human SENP1 SUMO protease catalytic domain | recombinant SENP1 catalytic domain, CyPet-SUMO1-YPet FRET cleavage | actives 0.21% (n = 360,000) | inhibition, % at 10 µM;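 active = inhibition at least 30% at 10 µM, raw YFP signal under a set limit, fluorescence ratio 0.5 to 1.5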;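 note: 0% = enzyme with DMSO and 100% = no enzyme wells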
Target sequence (Q9P0U3 419-644 limits assumed): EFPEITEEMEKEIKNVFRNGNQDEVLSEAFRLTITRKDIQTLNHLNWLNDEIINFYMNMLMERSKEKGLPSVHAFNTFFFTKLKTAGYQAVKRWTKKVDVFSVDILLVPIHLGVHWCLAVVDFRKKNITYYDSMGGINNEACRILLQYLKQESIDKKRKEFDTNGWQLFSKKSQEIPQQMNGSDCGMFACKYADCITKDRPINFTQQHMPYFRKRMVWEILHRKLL
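Test system: human SENP1 catalytic domain; medium: Tris pH 8 buffer plus EDTA, NaCl, BME, BSA, NP40, catalase; incubation: 50 min reaction at room temperature; technique: FRET, CFP and YFP emission; controls: no-enzyme low control and enzyme-plus-DMSO high control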
Platelet DG rel: modulates dense granule release in human platelets; actives 0.22% (n = 300,000); AID 1663; human platelet-rich plasma, SFLLRN dense granule ATP release, luminescence; inhibition, %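 (compounds screened at 7.5 µM in platelet-rich plasma)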;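 active = mean replicate score, as percent of positive control, at or above 50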
Myeloid diff MLP: compounds promoting myeloid differentiation; ER-HoxA9 myeloid progenitors, lysozyme-GFP differentiation, flow cytometry; calls only at 10 µM; actives 1% (n = 360,000); AID 624256;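 active = normalized GFP-positive differentiation at or above the plate's own cutoff, the solvent-only control mean plus 3 SD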;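 note: cells exposed to compound for four days before flow analysis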
Myeloid diff: compounds promoting myeloid differentiation. shares compounds with Myeloid diff MLP. ER-HoxA9 myeloid progenitors, GFP/Mac1 double-positive flow. calls only. actives 2% (n = 2,300). AID 651706;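 active = share of green or green-and-red cells above 9 and 9% in run 1 or 4 and 3% in run 2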
GFP autofluor: flagged as fluorescent in myeloid differentiation counter-screen. shares compounds with Myeloid diff MLP. ER-HoxA9 myeloid progenitors, no estrogen, GFP autofluorescence flow cytometry; vehicle wells 0%, positive control 100%. fluorescence response, % (concentration not given with the values). actives 7.4% (n = 2,300). AID 651707;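 active = over 5% cells positive for green fluorescent reporter, or over 2% positive for both it and APC stain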;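 note: range taken on the double positive population between DMSO and positive control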
* = called active by the depositor. Hits are enriched below; roughly 1.5% of the tested compounds scored in any of these assays.

Screening COc1ccccc1OCCn1c(=O)oc2ccc(C)cc21 returned VLA-4 inh 4, SENP1 inh 2, Platelet DG rel 18, Myeloid diff MLP active, Myeloid diff inactive and GFP autofluor 0.
For COCCCNC(=S)Nc1c(C)cc(C)cc1C the results were VLA-4 inh -10, SENP1 inh -1, Platelet DG rel -2 and Myeloid diff MLP inactive.
Screening N#CCCn1cnc2c(=S)nc[nH]c21 returned VLA-4 inh -5, SENP1 inh 2, Platelet DG rel 1, Myeloid diff MLP active, Myeloid diff inactive and GFP autofluor 1.
For COc1cc(OC)cc(C(=O)NC(=S)NCc2ccco2)c1 the results were VLA-4 inh -25, SENP1 inh 2, Platelet DG rel -5 and Myeloid diff MLP inactive.
`CC1=NN(c2ccccc2)C(=O)C1C=Nc1ccccc1O` (stereo not given) gave VLA-4 inh 10, SENP1 inh 7, Platelet DG rel 3, Myeloid diff MLP active, Myeloid diff inactive and GFP autofluor 1.
Screening Cc1cc(=O)c2c([nH]1)c(C)cc1[nH]c(C)c(C)c12 returned VLA-4 inh -3, SENP1 inh -27, Myeloid diff MLP inactive, Myeloid diff inactive and GFP autofluor 0.
For COc1ccc2nc(N3C(=O)/C(=C/c4ccccc4)NC3=S)sc2c1 the results were VLA-4 inh -5, SENP1 inh 31, Platelet DG rel -2, Myeloid diff MLP inactive, Myeloid diff inactive and GFP autofluor 7.0*.
COc1ccc2c(c1O)C(=O)c1ccccc1C2=O was read as VLA-4 inh -33 and Platelet DG rel -4.
Oc1ccc2ccccc2c1C=Nc1ccccc1Br was read as VLA-4 inh -50, SENP1 inh -50, Platelet DG rel 3, Myeloid diff MLP inactive, Myeloid diff inactive and GFP autofluor 0.
Screening CC(C)(C)c1nc(CN2CCCCC2)cc(CN2CCCCC2)c1O returned VLA-4 inh 8, SENP1 inh 2, Platelet DG rel -9, Myeloid diff MLP active, Myeloid diff inactive and GFP autofluor 0.
Screening Cc1ccc(CNC(=O)CCNS(=O)(=O)c2cccc3nsnc23)cc1 returned VLA-4 inh -4, SENP1 inh 3, Platelet DG rel 2 and Myeloid diff MLP inactive.
For OCC1OC(n2cnc3ccccc32)CC1O (stereo not given) the results were VLA-4 inh 5, SENP1 inh 1, Platelet DG rel 36 and Myeloid diff MLP inactive.
Screening CCn1cc(CN2CCC(C(=O)Nc3ccc(Oc4ccccc4F)cc3)CC2)cn1 returned SENP1 inh 1 and Myeloid diff MLP inactive.
`COC(=O)c1cn(NC(=O)c2ccc(OC)c([N+](=O)[O-])c2)c(=O)c2ccccc12` gave VLA-4 inh 6, SENP1 inh -1, Platelet DG rel -1 and Myeloid diff MLP inactive.
`C=CCc1cccc(C=Nc2cc(Br)ccc2O)c1O` gave VLA-4 inh 2, SENP1 inh -4, Platelet DG rel 0, Myeloid diff MLP active, Myeloid diff inactive and GFP autofluor 0.
COc1ccc(-c2cc(NC=O)c3ncc(-c4cccc(C(F)(F)F)c4)n3c2)cc1OC was read as SENP1 inh -24 and Myeloid diff MLP inactive.
For CC(=O)c1c[nH]c(C(=O)NCc2cccc(C(F)(F)F)c2)c1 the results were VLA-4 inh -1, SENP1 inh 1, Platelet DG rel 2 and Myeloid diff MLP inactive.
COC(=O)C1=C(C)NC(=O)CC1c1cccc(OC)c1OC (stereo not given) was read as VLA-4 inh 6, SENP1 inh 2, Platelet DG rel -2 and Myeloid diff MLP inactive.
CN(c1ccc(C(=O)N/N=C/c2cccc([N+](=O)[O-])c2)cc1)S(=O)(=O)c1ccccc1 was read as VLA-4 inh 23, SENP1 inh 2, Platelet DG rel 3, Myeloid diff MLP inactive, Myeloid diff inactive and GFP autofluor 0.
`O=C(CNS(=O)(=O)c1ccc(F)cc1)N1CCCCCC1` gave VLA-4 inh 4, SENP1 inh 1, Platelet DG rel -1 and Myeloid diff MLP inactive.
For CC(C)CSc1ncnc2c1oc1nc3c(cc12)COC(C)(C)C3 the results were VLA-4 inh 6, SENP1 inh -7, Platelet DG rel 1, Myeloid diff MLP inactive, Myeloid diff inactive and GFP autofluor 2.
Screening CC(=O)N=c1sccn1CC(O)c1ccc(Br)cc1 (stereo not given) returned VLA-4 inh 9, SENP1 inh 1, Platelet DG rel 13 and Myeloid diff MLP inactive.
`CCS(=O)(=O)N1N=C(c2cccc(NS(C)(=O)=O)c2)CC1c1ccccc1` (stereo not given) gave VLA-4 inh -306, SENP1 inh -95, Platelet DG rel 7, Myeloid diff MLP active, Myeloid diff inactive and GFP autofluor 97*.
CC1(NC(=O)Nc2cccc(Br)c2)CCS(=O)(=O)C1 (stereo not given) was read as VLA-4 inh 4, SENP1 inh 0 and Myeloid diff MLP inactive.
Screening Cc1ccc(NC(=O)CN(C)C(=O)c2cc(-c3ccco3)nc3ccccc23)cc1 returned VLA-4 inh 0, SENP1 inh 9, Platelet DG rel -1, Myeloid diff MLP inactive, Myeloid diff inactive and GFP autofluor 0.
For C=CCN1C(=O)C(C)(C)N(C(C)=O)c2ccccc21 the results were VLA-4 inh 0, SENP1 inh 2, Platelet DG rel 10 and Myeloid diff MLP inactive.
Screening COCCCNC(=O)c1cc(-c2cccnc2)nc2ccc(S(=O)(=O)N3CCCCCC3)cc12 returned VLA-4 inh 0, SENP1 inh 0, Platelet DG rel -4 and Myeloid diff MLP inactive.
`CCN1CCN(CCC(=O)Nc2cc(OC)cc(OC)c2)CC1` gave VLA-4 inh 2, SENP1 inh -7, Platelet DG rel 7 and Myeloid diff MLP inactive.
`O=C(NN=C1CCC(c2ccccc2)CC1)c1cc2c(s1)CCCC2` (stereo not given) gave VLA-4 inh 11, SENP1 inh 0, Platelet DG rel 3 and Myeloid diff MLP inactive.
